Experimental data reported in ChEMBL document CHEMBL3124940, “Design, synthesis and biological evaluation of D-ring opened galantamine analogs as multifunctional anti-Alzheimer agents” (Eur J Med Chem, 2014).
The source made the active and inactive calls. The calls are words filed in the database; no cut-off is given here.

Key:
Rattus norvegicus [1] = experiment: Toxicity in Wistar rat assessed as lipidperoxidation product level in liver at 1 umol/100 g body weight, ip relative to control; format: organism-based; conditions: in vivo
Rattus norvegicus [2] = experiment: Toxicity in Wistar rat assessed as ethylmorphine-N-demethylation activity in liver measured as formaldehyde level at 6 umol/100 g body weight, ip by photometric analysis relative to control; format: organism-based; conditions: in vivo
Rattus norvegicus [3] = experiment: Toxicity in Wistar rat assessed as lipidperoxidation product level in kidney at 6 umol/100 g body weight, ip by fluorometric analysis relative to control; format: organism-based; conditions: in vivo
Summary of the method: (§1)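 Rats dosed i.p.; tissues taken after 24 h. For GSH/GSSG, tissue homogenized in 11 volumes of 0.2 M sodium phosphate (5 mM EDTA, pH 8.0) plus 4 volumes of 25% metaphosphoric acid and centrifuged 12 000 × g, 4 °C, 30 min; supernatant read photometrically (GSH) or fluorometrically (GSSG). Lipid peroxidation products measured as TBARS in 19-volume ice-cold saline homogenates, fluorometrically.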

Rattus norvegicus [4] = experiment: Toxicity in Wistar rat assessed as GSH level in liver at 6 umol/100 g body weight, ip by fluorometric analysis relative to control; format: organism-based; conditions: in vivo
Rattus norvegicus [5] = experiment: Toxicity in Wistar rat assessed as total glutathione level in brain at 6 umol/100 g body weight, ip by fluorometric analysis relative to control; format: organism-based; conditions: in vivo; summary of the method: as §1
Rattus norvegicus [6] = experiment: Toxicity in Wistar rat assessed as GSH level in brain at 1 umol/100 g body weight, ip by fluorometric analysis relative to control; format: organism-based; conditions: in vivo
Rattus norvegicus [7] = experiment: Toxicity in Wistar rat assessed as lipidperoxidation product level in brain at 6 umol/100 g body weight, ip by fluorometric analysis relative to control; format: organism-based; conditions: in vivo; summary of the method: as §1
Rattus norvegicus [8] = experiment: Toxicity in Wistar rat assessed as GSSG level in brain at 1 umol/100 g body weight, ip by fluorometric analysis relative to control; format: organism-based; conditions: in vivo; summary of the method: as §1
Rattus norvegicus [9] = experiment: Toxicity in Wistar rat assessed as total glutathione level in kidney at 6 umol/100 g body weight, ip by fluorometric analysis relative to control; format: organism-based; conditions: in vivo; summary of the method: as §1
Rattus norvegicus [10] = experiment: Toxicity in Wistar rat assessed as brain weight at 6 umol/100 g body weight, ip relative to control; format: organism-based; conditions: in vivo
Rattus norvegicus [11] = experiment: Toxicity in Wistar rat assessed as liver weight at 1 umol/100 g body weight, ip relative to control; format: organism-based; conditions: in vivo
Rattus norvegicus [12] = experiment: Toxicity in Wistar rat assessed as ethoxycoumarin-O-deethylation activity in liver measured as 7-hydroxycoumarin level at 6 umol/100 g body weight, ip by fluorometric analysis relative to control; format: organism-based; conditions: in vivo
Rattus norvegicus [13] = experiment: Toxicity in Wistar rat assessed as brain weight at 1 umol/100 g body weight, ip relative to control; format: organism-based; conditions: in vivo
Rattus norvegicus [14] = experiment: Toxicity in Wistar rat assessed as body weight at 1 umol/100 g body weight, ip relative to control; format: organism-based; conditions: in vivo
[15] = biological target: Amyloid-beta precursor protein (Homo sapiens) (UniProt P05067); experiment: Inhibition of amyloid beta (1 to 42) aggregation (unknown origin) at 50 uM after 6 days by atomic force microscopic analysis
Amyloid-beta precursor protein (Homo sapiens), sequence (P05067 whole entry): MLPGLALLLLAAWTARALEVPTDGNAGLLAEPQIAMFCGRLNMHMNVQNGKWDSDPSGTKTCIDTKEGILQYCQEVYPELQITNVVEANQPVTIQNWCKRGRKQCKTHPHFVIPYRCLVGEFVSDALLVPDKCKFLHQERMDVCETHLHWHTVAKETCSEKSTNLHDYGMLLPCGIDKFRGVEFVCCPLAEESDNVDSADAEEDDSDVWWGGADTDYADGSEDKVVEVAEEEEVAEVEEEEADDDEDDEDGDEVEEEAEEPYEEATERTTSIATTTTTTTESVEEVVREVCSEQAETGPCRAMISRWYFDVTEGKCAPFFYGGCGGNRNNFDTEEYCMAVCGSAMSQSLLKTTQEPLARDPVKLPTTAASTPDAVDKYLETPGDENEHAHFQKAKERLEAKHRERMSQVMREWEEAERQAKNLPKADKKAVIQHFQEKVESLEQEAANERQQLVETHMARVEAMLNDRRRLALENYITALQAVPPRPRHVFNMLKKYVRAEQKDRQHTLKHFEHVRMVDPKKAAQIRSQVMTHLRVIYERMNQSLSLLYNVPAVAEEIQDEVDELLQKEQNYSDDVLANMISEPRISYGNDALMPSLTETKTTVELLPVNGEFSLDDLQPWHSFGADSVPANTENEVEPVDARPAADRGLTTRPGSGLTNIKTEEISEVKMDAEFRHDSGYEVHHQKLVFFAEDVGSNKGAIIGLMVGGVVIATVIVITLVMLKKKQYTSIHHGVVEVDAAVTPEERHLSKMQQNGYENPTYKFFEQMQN
Summary of the method: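 Compound (2.5 µL of 1.0 mM) and 2.5 µL of 200 µM Aβ42 added to 45 µL PBS (20% TFE, pH 7.4); the control lacks compound. Incubated 37 °C for 6 days, then 3 µL deposited on freshly cleaved mica for 5 min, blown dry and imaged by atomic force microscopy.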

Rattus norvegicus [16] = experiment: Toxicity in Wistar rat assessed as total glutathione level in liver at 6 umol/100 g body weight, ip by fluorometric analysis relative to control; format: organism-based; conditions: in vivo
Summary of the method: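 Rats were dosed, killed 24 h later, and liver and other tissues were taken. Samples were homogenized in 11 vol 0.2 M sodium phosphate (5 mM EDTA, pH 8.0) plus 4 vol 25% metaphosphoric acid, then spun at 12 000 × g, 4 °C, 30 min. GSH was read photometrically and GSSG fluorometrically in the supernatant, alongside total glutathione.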

[17] = Induction of nitric oxide release in PBS at 100 uM at pH 7.4 after 24 hrs by Griess method relative to control; format: physicochemical; conditions: buffer, pH 7.4, 24 h
Summary of the method: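 Test compound at 100 µM in phosphate buffer pH 7.4, alone or with 90 µL rat serum added, incubated 37 °C for 24 h. Griess reagent added, then 30 min at 37 °C with gentle shaking; absorbance read at 540 nm and blank-corrected. Nitrite quantified against an NaNO2 calibration curve and expressed as % of a theoretical 1 mol NO per mol nitrate; n = 3.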

Rattus norvegicus [18] = experiment: Toxicity in Wistar rat assessed as ethoxyresorufin-O-deethylation activity in liver measured as resorufin level at 6 umol/100 g body weight, ip by fluorometric analysis relative to control; format: organism-based; conditions: in vivo
Summary of the method: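 Rats dosed i.p.; after 24 h, liver homogenized 1:3 w/v in 0.1 M sodium phosphate pH 7.4 and centrifuged at 9000 × g, 4 °C, 20 min. Supernatant protein determined by the Biuret method. Ethoxyresorufin-O-deethylation measured fluorometrically as resorufin formed.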

Rattus norvegicus [19] = experiment: Toxicity in Wistar rat assessed as total glutathione level in kidney at 1 umol/100 g body weight, ip by fluorometric analysis relative to control; format: organism-based; conditions: in vivo; summary of the method: as §1
Rattus norvegicus [20] = experiment: Toxicity in Wistar rat assessed as GSSG level in kidney at 6 umol/100 g body weight, ip by fluorometric analysis relative to control; format: organism-based; conditions: in vivo; summary of the method: as §1
Rattus norvegicus [21] = experiment: Toxicity in Wistar rat assessed as GSH level in liver at 1 umol/100 g body weight, ip by fluorometric analysis relative to control; format: organism-based; conditions: in vivo
Rattus norvegicus [22] = experiment: Toxicity in Wistar rat assessed as total glutathione level in liver at 1 umol/100 g body weight, ip by fluorometric analysis relative to control; format: organism-based; conditions: in vivo; summary of the method: as §1
Rattus norvegicus [23] = experiment: Toxicity in Wistar rat assessed as total glutathione level in brain at 1 umol/100 g body weight, ip by fluorometric analysis relative to control; format: organism-based; conditions: in vivo; summary of the method: as §1
Rattus norvegicus [24] = experiment: Toxicity in Wistar rat scopolamine-induced cognition impairment model assessed as change in movement at 1 umol/100 g body weight, ip; format: organism-based; conditions: in vivo
Summary of the method: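 60-day-old female Wistar rats were trained in an eight-arm radial maze to no errors in under 60 s on 3 consecutive days; each rat served as its own control. Compound in saline was given i.p., then scopolamine (0.05 mg/100 g, saline, i.p.) 5 min later. Errors plus baits not found after 10 min and total searching time were recorded before and 20, 60 and 120 min after scopolamine; n = 14, mean ± SEM.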

[25] = biological target: Amyloid-beta precursor protein (Homo sapiens) (UniProt P05067); experiment: Inhibition of amyloid beta (1 to 42) aggregation (unknown origin) after 1 hr by thioflavin T fluorescence assay
Summary of the method: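 Aβ42 stock (200 µM in DMSO) centrifuged 12,000 rpm for 10 min; supernatant used. Compound (2 µL of 0.2–4.0 mM DMSO stock) and 2 µL Aβ42 stock added to 76 µL PBS pH 7.4, incubated 1 h at room temperature. 80 µL of 5 µM ThT in 50 mM glycine-NaOH pH 8.5 then added; fluorescence read at excitation 430 nm, emission 488 nm.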

COc1ccc2c(c1)oc1cccc(CN(C(=O)CCO[N+](=O)[O-])C(C)C)c12
Activity (Rattus norvegicus [1]): 57.7 nmol/g
Activity (Rattus norvegicus [2]): 0.52 nmol/mg/min
Activity (Rattus norvegicus [3]): 96.2 nmol/g
Activity (Rattus norvegicus [4]): 2482 µg/g
Activity (Rattus norvegicus [5]): 830 µg/g
Activity (Rattus norvegicus [6]): 645 µg/g
Activity (Rattus norvegicus [7]): 156 nmol/g
Activity (Rattus norvegicus [8]): 84.8 µg/g
Activity (Rattus norvegicus [9]): 1800 µg/g
Activity (Rattus norvegicus [10]): 1.87 g
Activity (Rattus norvegicus [11]): 7.6 g
Activity (Rattus norvegicus [12]): 178 pmol/mg/min
Activity (Rattus norvegicus [13]): 1.95 g
Activity (Rattus norvegicus [14]): 264 g
inhibition [15]: Active
Activity (Rattus norvegicus [16]): 3320 µg/g
Activity [17]: 4.8%
Activity (Rattus norvegicus [18]): 121 pmol/mg/min
Activity (Rattus norvegicus [19]): 1783 µg/g
Activity (Rattus norvegicus [20]): 159 µg/g
Activity (Rattus norvegicus [21]): 2542 µg/g
Activity (Rattus norvegicus [22]): 3365 µg/g
Activity (Rattus norvegicus [23]): 814 µg/g
Activity (Rattus norvegicus [24]): Non-toxic
inhibition [25]: Dose-dependent effect
